In the EternaBench riboswitch data:

Tested on: MS2 coat protein
Test: apparent Kd, MS2 coat protein; higher = weaker binding; RNA-MaP array; FMN 200 µM where present
Procedure, shortened: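 Designs were transcribed by stalled E. coli RNA polymerase on Illumina sequencing-chip clusters. They were titrated with SNAP-549-labelled MS2 coat protein from 0.7 or 1.5 nM, doubling to 3 µM, without and then with constant ligand. Buffer: 100 mM Tris-HCl pH 7.5, 80 mM KCl, 4 mM MgCl2, BSA, DTT, yeast tRNA, Tween-20. Green signal was normalised to red-channel RNA signal and control-cluster median Fmax. Apparent Kd is the median of filtered per-cluster binding-curve fits.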

[1] = designed as: OFF switch for flavin mononucleotide, no ligand
[2] = ligand present: flavin mononucleotide, designed as: OFF switch for flavin mononucleotide
[3] = designed as: ON switch for flavin mononucleotide, no ligand
[4] = ligand present: flavin mononucleotide, designed as: ON switch for flavin mononucleotide

CGGUCUUGCAACUAUUUGUUUCACAUGAGGAUCACCCAUGUCAGAAGGAGGUGCAUAUAUUAGACCUAGGAUAUGACGUGUAAA
apparent Kd [1]: 9.79 nM | apparent Kd [2]: 28.4 nM

AAUUCACAUGAGGAUCACCCAUGUCAGGAUAUGGUUUCACGUUUUUCUUUUCUUGAGGCCAGAAGGGACAGCUA
apparent Kd [1]: 67.6 nM | apparent Kd [2]: 79.1 nM

CGUGCUAUGUAGAAGGCAGAUCUGAUUCAGAUCUGAGGAUAUACAUGAGGAUCACCCAUGUUAUGCACCAGCACGAGAGUGCAU
apparent Kd [1]: 9.83 nM | apparent Kd [2]: 40.2 nM

AUGGCUAAUGAGAAGGUGUAUAUAAAUUAUAUACAAGGAUAUCGGUCAAGCAUGAAAACAUGAGGAUCACCCAUGUAAAGCCAU
apparent Kd [3]: 9.37 nM | apparent Kd [4]: 7.57 nM

CUGCGACGGUGCACAAGUGGACGGAGAAGGCAGACAUGAGGAUCACCCAUGUGAGCCUGCUAUUCUGAGGAUAUCCGUUCACAC
apparent Kd [1]: 36 nM | apparent Kd [2]: 213 nM

CGGUACUGAGGAUAUACAUGAGGAUCACCCAUGUGUUCUAGCUAGCGUACUGGCUAUUGUAGAAGGCGGUGCUG
apparent Kd [1]: 17.5 nM | apparent Kd [2]: 99.8 nM

CGUGCGUAUGUGAGGAUAUGCUGGUCCUUGGAUCGGCAGAAGGCACAUGAGGAUCACCCAUGUGGUGUCGUACA
apparent Kd [1]: 312 nM | apparent Kd [2]: 43.2 nM

CGUGUUAGAGGAGGAUAUAGCGCAAGAAGGUCGCUAGAAGGCCUUGACAUGAGGAUCACCCAUGUGAUCGGCUCUCUGGGUAAG
apparent Kd [1]: 211 nM | apparent Kd [2]: 141 nM

AAUUUACAGCUAGGAUAUACAUGAGGAUCACCCAUGUAACGAUCGGAUCUUAUGAUCGUGUCCGUGUAGAAGGAGCAAAUAAGA
apparent Kd [1]: 6.97 nM | apparent Kd [2]: 7.4 nM

AAUGUUUUCAUAGGAUAUUGACAUUUAUUUAUUCAAGAAGGAUGAUUACAUGAGGAUCACCCAUGUUAAAAUGGAUUAACUAGU
apparent Kd [1]: 54.4 nM | apparent Kd [2]: 162 nM

CAAACCAGAGGAUAUGCGCAUAGAUCAGACUUUGUUUCUGAACAUGAGGAUCACCCAUGUAGAAGGCUGUAAAC
apparent Kd [1]: 25.5 nM | apparent Kd [2]: 24.4 nM

GCACGACAUGUAGGAUAUCGAGCGCCGGGCGCUCGAGAAGGACAUGAGGAUCACCCAUGUAUUCUGAGUGACCGAGGUCGUUGC
apparent Kd [1]: 47.9 nM | apparent Kd [2]: 431 nM

UAUAUAUAGUAAGGAUAUAUAUUUAUUUUAUAAAUAGAAGGUACAGACAUGAGGAUCACCCAUGUUAUAAUAUGGACAUGUGGA
apparent Kd [1]: 52.5 nM | apparent Kd [2]: 69.4 nM

GGUUGACAAAGUCAACCAUUACGAACAUGAGGAUCACCCAUGUAGGAUAUGCUACUCAAAGAGUAGCAGAAGGACAUGUGUCUU
apparent Kd [1]: 30.1 nM | apparent Kd [2]: 147 nM

GGGUACAUCGGAGGAUAUCUUGUAAAUACAUGAGGAUCACCCAUGUCGAUGGAGACAUCGGAGAUUGAGAAGGCCGAUGUACCG
apparent Kd [3]: 8.03 nM | apparent Kd [4]: 5.36 nM

UGGAUGGUAUGAGGAUAUGCGCGCGAAACGCGCGCAGAAGGCAUGUCAAUAGACAUGAGGAUCACCCAUGUAUUAUCUAUCCAA
apparent Kd [3]: 203 nM | apparent Kd [4]: 14.8 nM

GACUUGCUGUCAGGAUAUAACCGUCCUACACGGUUAGAAGGGACAUGAGGAUCACCCAUGUGCCAGAGCGCACGAAUUUUUUAC
apparent Kd [1]: 10.8 nM | apparent Kd [2]: 50.9 nM

AGUCGGAUCUAUUAACAUGAGGAUCACCCAUGUAUUUGCAACUAGGAUAUCGAUUAUUAUUUCGUCGAGAAGGAGUAUACAUAA
apparent Kd [1]: 24.2 nM | apparent Kd [2]: 37.3 nM

AAAAAACAUGAGGAUCACCCAUGUCCAAAAAAAAAAGGAUAUGCAAAAAAAAAAAAAAAAGCAGAAGGUUUAAAAA
apparent Kd [3]: 68.4 nM | apparent Kd [4]: 74.7 nM

GUGGUCAGACAUGAGGAUCACCCAUGUGGAAUAAAUAACACACAGGAUAUCCAAUAUAAAAUAUAGGAGAAGGGUGGAUUGGUG
apparent Kd [3]: 253 nM | apparent Kd [4]: 181 nM

CUGAUGUUAGGAUAUCAGGUCGCGCACGAAGGCGCGCGGCAUGAGAAGGAACAUGAGGAUCACCCAUGUGACGA
apparent Kd [1]: 48.4 nM | apparent Kd [2]: 145 nM

CAUGUGUAAGGAUAUGACAAUGGUAUCUUCGGAUACCAUUGUCAGAAGGUACAUGAGGAUCACCCAUGUGGAUC
apparent Kd [1]: 441 nM | apparent Kd [2]: 103 nM

UGUAUGUAGGAGAAGGAGGACUUCAUGAGGAUCACCCAUGUGUUAGGACUUAGGAUAUUUGACGACAUGAGGAUCACCCAUGUG
apparent Kd [3]: 58.3 nM | apparent Kd [4]: 49.6 nM

GUGUACAGAGGAUAUAUAUGGGCAUGGAAACAUGCAUCUUCACAUGAGGAUCACCCAUGUAGAAGGCUGUACAC
apparent Kd [1]: 143 nM | apparent Kd [2]: 84.6 nM

CCUCCACAUGAGGAUCACCCAUGUCAGGAUAUCGUGUGUUUUUUUUCGGUCUUUCGUGCGAGAAGGGACGUCUG
apparent Kd [1]: 27.4 nM | apparent Kd [2]: 29.9 nM

CGGUCGAUAUCAGGAUAUCGAUUAAUUACAUGAGGAUCACCCAUGUUGACAUGGAAUAUAACAUGCGAGAAGGGAUUACGAUCG
apparent Kd [3]: 27.6 nM | apparent Kd [4]: 10.7 nM

UUUAAGCGAGGAUAUACAUGAGGAUCACCCAUGUCAAGUAUUCUUGACGCCGUGCUCUGUAGAAGGCGCAAUUA
apparent Kd [1]: 65.2 nM | apparent Kd [2]: 522 nM

UGGUACUAGGGAGGAUAUGGUAAGAUACAUGAGGAUCACCCAUGUUUAAGAAUGCCGAGAGGCAACUAGAAGGCCCUAGUACCU
apparent Kd [3]: 6.47 nM | apparent Kd [4]: 5.04 nM

UUAUACUGAGAGAAGGUUCAAACUACAUAUUGCAUACAUGAGGAUCACCCAUGUUGGUGAAUAAGAAAGGAUAUUUUACUAUAU
apparent Kd [1]: 44 nM | apparent Kd [2]: 32.4 nM

UAGAAUCGAGGAUAUACAUGAGGAUCACCCAUGUGUGGCCAUACGGUGUGGUCGUCAGGUAGAAGGCGAUUAUA
apparent Kd [1]: 34.4 nM | apparent Kd [2]: 14.6 nM

CAGGUCUGAGGAUAUCCAUCUUCAUACAUGAGGAUCACCCAUGUUUACCUUUGGGUUUUCGGAGAAGGCAGUUUUU
apparent Kd [1]: 273 nM | apparent Kd [2]: 370 nM

ACGGAACAUGAGGAUCACCCAUGUAUCUGAGAUAUGGUCUCACAGGAUAUUCAGAGUUGCCAAUCGGAGAAGGGUGACACCAGA
apparent Kd [3]: 78.5 nM | apparent Kd [4]: 43.5 nM

CACUCACAUGAGGAUCACCCAUGUCCUAGGAGGUCAGGAUAUAGCUCGGAUGCGUUGAGGCUAGAAGGGACAGGUU
apparent Kd [3]: 79.5 nM | apparent Kd [4]: 88.6 nM

UUGGUAUUCGUAGGAUAUCUGUCGCCACCGUGUGGAGAAGGACGAACAUGAGGAUCACCCAUGUAUCAUGGUGUGGGCGUUGUU
apparent Kd [1]: 85.8 nM | apparent Kd [2]: 89.9 nM

UGUACUAUAAGGUUAAUUGUAUAUUGAGAAGGCAUUCACAUGAGGAUCACCCAUGUAACAUGGGAUGAGGAUAUCAUUUUGUAC
apparent Kd [3]: 232 nM | apparent Kd [4]: 32.6 nM

AAAUGCGUAAAGGACACAUGAGGAUCACCCAUGUUUCUGUCCAAGGAUAUGAGGUGAAUGAUCCGUCAGAAGGUGGACUUGCUU
apparent Kd [3]: 114 nM | apparent Kd [4]: 220 nM

AAAGAGGCGGAUCGCAACUACCAGCAGGAUAUGGGUGUUUUUACAUGAGGAUCACCCAUGUACAUCUAGAAGGGUUGGGUGUCC
apparent Kd [3]: 576 nM | apparent Kd [4]: 76.6 nM

GGGCCAACAUGAGGAUCACCCAUGUAGGAUAUCGCUAUUGUAAUCAUGAAACAUGAUUACAAUAGCGAGAAGGACAUAUGCAAA
apparent Kd [1]: 7 nM | apparent Kd [2]: 7.7 nM

AUGCUAUUAGGAUAUACAUGAGGAUCACCCAUGUCGCUCGAUCGACGGCUAAGACUAUGUAGAAGGGAUUACGU
apparent Kd [1]: 95.7 nM | apparent Kd [2]: 94.4 nM

CAUCUAUUUAGAGGAUAUGGUGACGAAAAGCUACCAGAAGGCUAAGUACAUGAGGAUCACCCAUGUGCGUGGGCGCUUAGGGUC
apparent Kd [1]: 9.93 nM | apparent Kd [2]: 47.8 nM

GGCGGCGCGGGCCACCGCAGGGCCAGAAGGACAUGAGGAUCACCCAUGUGGCAGGACAGGGCGGUGUAGGAUAUGGCAGGCUGG
apparent Kd [1]: 8.35 nM | apparent Kd [2]: 10.6 nM

CUCUUGUAAGGAUAUGCUGCUCGUCACGAAAGUGAUGAGUAGCAGAAGGUACAUGAGGAUCACCCAUGUAAAUA
apparent Kd [1]: 111 nM | apparent Kd [2]: 34.9 nM

CAUUAAUUGAUUAUUGAAUAUUUACAGGAUAUGUUACAUGAGGAUCACCCAUGUAAAUAUGGGUUACAGAAGGGUAUUUAUAGA
apparent Kd [1]: 36.2 nM | apparent Kd [2]: 32.5 nM

UGCCUUUGAGGAUAUACAUUGAAUUUGAUUCAUGUAAAACUACAUGAGGAUCACCCAUGUAGAAGGCAAGGGCU
apparent Kd [1]: 18.7 nM | apparent Kd [2]: 27.7 nM

CGCGUAUGAGGAUAUGCAUAAAAGGGUGCACUGAGUCUGUGACAUGAGGAUCACCCAUGUAGAAGGCGUGCGCA
apparent Kd [1]: 26.7 nM | apparent Kd [2]: 73.2 nM

GUGCCUUGGGAGAAGGCAGUAUGCAAAGCAUCCUGAGGAUAUUCAUACCGGAAACGGACAUGAGGAUCACCCAUGUGGCACAAA
apparent Kd [3]: 864 nM | apparent Kd [4]: 57 nM

AAUCAGUCAGGAUAUCGUUAAUUUAAUUGUUUGUUUUAGUUCGAGAAGGGACAUGAGGAUCACCCAUGUACUUA
apparent Kd [1]: 24.8 nM | apparent Kd [2]: 26.8 nM

AAUAGGCUCGCGCAGGAUAUGGAUCAUUCCACAUGAGGAUCACCCAUGUUAAGGAGCCUUUGCAUCCAGAAGGGUGUUGGUCUUU
apparent Kd [3]: 97.2 nM | apparent Kd [4]: 17.9 nM
